The target in data set [1] is T1, Free fatty acid receptor 1 (Homo sapiens, UniProt O14842). Nature of the data set: Agonist activity at human FFA1 expressed in CHO cells assessed as induction of receptor activation by measuring Ca2+influx at 300 nM incubated for by FLIPR method. The format is functional, cell-based. The procedure, abridged: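 CHO cells stably expressing human FFA1, seeded 15 K cells/well and grown 16 h at 37 °C. Response normalised as (A−B)/(C−B)×100 between vehicle (B) and 10 µM γ-linolenic acid (C).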

The target in data set [2] is T1, Free fatty acid receptor 1. Kind of data set: Agonist activity at human FFA1 expressed in CHO cells assessed as induction of receptor activation by measuring Ca2+influx at 100 nM incubated for by FLIPR method. The class given is functional, cell-based. The procedure, abridged: (§1)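 CHO cells stably expressing human FFA1 (NM_005303), seeded 15 K cells/well, grown 16 h at 37 °C in 5% CO2. Compounds added and Ca2+ flux read on FLIPR Tetra. Activity expressed as (A−B)/(C−B)×100, with C from 10 µM γ-linolenic acid and B from vehicle. Single-concentration data are means of three independent experiments; EC50 values are means of three determinations.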

In data set [3] the target is T1, Free fatty acid receptor 1. Nature of the data set: Agonist activity at human FFA1 expressed in CHO cells assessed as induction of receptor activation by measuring Ca2+influx incubated for by FLIPR method. The class given is functional, cell-based. The procedure, abridged:
as §1

Data set [4] in a line: Lipophilicity, logD of the compound at pH 7.4 by shake flask method. Particulars: buffer. The class given is physicochemical. An outline of the steps:
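Shake-flask method with 1-octanol and buffer at pH 7.4, shaken at 700 rpm for 24 h, then left 1 h to separate. Octanol phase diluted ×10; both phases analysed by HPLC at 254 nm in duplicate. logD taken as the octanol/buffer peak-area ratio, corrected using two calibration points per compound per solvent. Three independent experiments.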

Data set [5] relates to Mus musculus. Nature of the data set: Hypoglycemic activity in normal ICR mouse assessed as reduction in blood glucose level at 20 to 80 mg/kg, po by OGTT method. The class given is functional, organism-based. The procedure, abridged: (§2)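 Male ICR mice, 10 weeks old, fasted 12 h and randomised into groups (n = 6). Single oral dose in 0.5% carboxymethyl cellulose (10 mL/kg) at 20, 50 or 80 mg/kg. Oral glucose load (3 g/kg, 30% solution) given 30 min later. Tail blood sampled at −30, 0, 15, 30, 45, 60 and 120 min; mean ± SEM, two-tailed Student's t-test against vehicle.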

The test system of data set [6] is Mus musculus. Nature of the data set: Hypoglycemic activity in STZ-induced type-2 diabetic C57BL/6 mouse assessed as reduction in blood glucose level at 50 mg/kg, po by OGTT method. The class given is functional, organism-based. An outline of the steps: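 Male C57BL/6 mice fed 45%-fat diet for 4 weeks, given STZ ip at 80 mg/kg, then fed high-fat diet for 4 more weeks. Mice with fasting glucose ≥11.1 mmol/L were used. After a 12 h fast (n = 6/group, with a normal-mouse control group), 50 mg/kg was given orally in 0.5% CMC, then 2 g/kg glucose orally 30 min later. Glucose read by test strip from −30 to 120 min; Student's t-test.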

In data set [7] the test system is Mus musculus. Nature of the data set: Hypoglycemic activity in normal ICR mouse assessed as reduction in blood glucose level at 20 mg/kg, po by OGTT method. The format is functional, organism-based. The procedure, abridged: as §2

Broadly, the EC50 is the midpoint of the concentration-response curve. The logD is lipophilicity at a set pH, counting ionised and neutral species. A high value points to a more lipophilic compound.

Active and inactive are the calls of the source. No cut-off for these calls is given here.

T1 sequence (O14842 whole entry): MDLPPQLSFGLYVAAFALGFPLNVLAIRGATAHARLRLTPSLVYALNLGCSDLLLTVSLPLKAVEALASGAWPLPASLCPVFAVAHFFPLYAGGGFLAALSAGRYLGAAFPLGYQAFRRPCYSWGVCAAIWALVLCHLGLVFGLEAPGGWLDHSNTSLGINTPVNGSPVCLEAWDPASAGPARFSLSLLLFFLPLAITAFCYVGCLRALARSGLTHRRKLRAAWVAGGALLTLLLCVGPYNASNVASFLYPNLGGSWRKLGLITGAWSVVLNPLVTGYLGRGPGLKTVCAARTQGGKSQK

Regarding `O=C(O)COc1ccc(NC(=O)C2(C(=O)Nc3ccccc3)CC2)cc1F`, the Activity was determined as 34.2% in data set [1] and 13.6% in data set [2]. For `Cc1ccc(C(C)C)cc1OC(C)C(=O)Nc1ccc(OCC(=O)O)c(F)c1` (stereo unspecified), the Activity in data set [2] was determined as 19.4%. Consider `Cc1ccc(OC(C)C(=O)Nc2ccc(OCC(=O)O)c(F)c2)cc1C` (stereo unspecified), for which, in data set [2], the Activity amounted to 36.8%. The EC50 in data set [3] came to 133 nM. Moreover, the logD in data set [4] was 0.33. As to `CC(C)(Oc1ccccc1)C(=O)Nc1ccc(OCC(=O)O)c(F)c1`, the Activity in data set [2] amounted to 3.56%. Still for that read-out and setting: the result for `CCOc1ccccc1OC(C)C(=O)Nc1ccc(OCC(=O)O)c(F)c1` (stereo unspecified) reads 8.79%. Take `COc1ccccc1NC(=O)C(=O)Nc1ccc(OCC(=O)O)c(F)c1`: the results for the Activity in data set [1] and in data set [2] were 19.9% and 6.78%, respectively. As for `Cc1ccc(NC(=O)C(=O)Nc2ccc(OCC(=O)O)c(F)c2)cc1`, the Activity in data set [1] is 29.9%; in data set [2], 11.3%. As to `O=C(O)COc1ccc(NC(=O)COc2ccccc2)cc1F`, the Activity in data set [1] came out at 58.7%; in data set [2], 29.8%. This molecule also returned a logD in data set [4] of -1.25.

Take `Cc1ccc(OCC(=O)Nc2ccc(OCC(=O)O)c(F)c2)cc1`: in data set [2], the Activity worked out at 31.2%. The EC50 in data set [3] is 148 nM.

As for `CC(Oc1cccc(C(F)(F)F)c1)C(=O)Nc1ccc(OCC(=O)O)c(F)c1` (stereo unspecified), the Activity in data set [2] amounted to 12.7%. On the same count and under the same terms, the result for `CC(C)c1ccc(OCC(=O)Nc2ccc(OCC(=O)O)c(F)c2)cc1` reads 11.8%; that for `O=C(O)COc1ccc(NC(=O)COc2cccc(C(F)(F)F)c2)cc1F`, 11.3%. Regarding `Cc1ccc(C(C)C)cc1OCC(=O)Nc1ccc(OCC(=O)O)c(F)c1`, the Activity in data set [2] was 14.6%. This molecule came in with a logD in data set [4] of 0.47.

In the case of `O=C(O)COc1ccc(NC(=O)COc2ccc(OC(F)(F)F)cc2)cc1F`, in data set [2], the Activity worked out at 6.45%. Consider `O=C(O)COc1ccc(NC(=O)Cc2ccccc2)cc1F`, for which the Activity in data set [1] was 39.6%; in data set [2], 19.9%. With `Cc1cccc(OCC(=O)Nc2ccc(OCC(=O)O)c(F)c2)c1`, in data set [2], the Activity came to 45.4%. Also, the EC50 in data set [3] was found to be 108 nM. For the same molecule, the logD in data set [4] is -0.99. The inhibition entry with Mus musculus [5] is “Dose-dependent effect”. Moreover, the inhibition entry in the data set on Mus musculus [6] is “Active”. Take `CC(C)(C)c1cccc(OCC(=O)Nc2ccc(OCC(=O)O)c(F)c2)c1`: the Activity in data set [2] is 40.2%. The EC50 in data set [3] came to 122 nM. This molecule also yielded a logD in data set [4] of 0.35.

As to `Cc1ccccc1OCC(=O)Nc1ccc(OCC(=O)O)c(F)c1`, in data set [2], the Activity amounted to 20.8%. Consider `COc1cccc(OCC(=O)Nc2ccc(OCC(=O)O)c(F)c2)c1`, for which, in data set [2], the Activity came to 31.7%. Besides, the 50% effective concentration (EC50) in data set [3] was 148 nM. Turning to `CCc1ccc(OCC(=O)Nc2ccc(OCC(=O)O)c(F)c2)cc1`, the Activity in data set [2] came out at 14.6%.

As to `O=C(O)COc1ccc(NC(=O)C(=O)Nc2ccccc2Cl)cc1F`, the Activity in data set [1] was determined as 27.9%; in data set [2], 10.2%.

In the case of `Cc1ccc(C)c(OC(C)C(=O)Nc2ccc(OCC(=O)O)c(F)c2)c1` (stereo unspecified), the Activity in data set [2] turned out to be 18.6%. On to `O=C(O)COc1ccc(NC(=O)Nc2ccccc2)cc1F`, for which the Activity is 23.7% in data set [1] and 8.47% in data set [2]. Take `CC(C)(C)c1ccc(OCC(=O)Nc2ccc(OCC(=O)O)c(F)c2)cc1`: the Activity in data set [2] stood at 7.65%. In the case of `Cc1cc(OCCCS(C)(=O)=O)cc(C)c1-c1cccc(COc2ccc(OCC(=O)O)c(F)c2)c1`, the results for the Activity in data set [1] and in data set [2] were 67.3% and 54.9%, respectively. The logD in data set [4] is 2.31. `Cc1cccc(NC(=O)C(=O)Nc2ccc(OCC(=O)O)c(F)c2)c1`: the Activity in data set [1] came to 36.3%; in data set [2], 17.6%. In data set [4], `Cc1cc(OCCCS(C)(=O)=O)cc(C)c1-c1cccc(COc2ccc3c(c2)OC[C@H]3CC(=O)O)c1` gave a pH-dependent lipophilicity (logD) of 2.43. Further, the inhibition entry in the data set on Mus musculus [7] was “Active”.

For `O=C(O)COc1ccc(NC(=O)C(=O)Nc2ccccc2)cc1F`, the values for the Activity in data set [1] and in data set [2] were 26.5% and 9.78%, respectively. With `O=C(O)COc1ccc(NC(=O)c2ccccc2)cc1F`, the Activity in data set [1] worked out at 12.8%; in data set [2], 3.56%. Regarding `CC(Oc1ccccc1)C(=O)Nc1ccc(OCC(=O)O)c(F)c1` (stereo unspecified), the Activity in data set [2] was 35.7%. In addition, in data set [3], the EC50 came to 135 nM. The logD in data set [4] was -0.18. Regarding `O=C(O)COc1ccc(NC(=O)C(=O)Nc2cccc(Cl)c2)cc1F`, the Activity in data set [1] is 33.7%; in data set [2], 13.3%. In the case of `COc1ccc(OCC(=O)Nc2ccc(OCC(=O)O)c(F)c2)cc1`, in data set [2], the Activity was 5.73%. Take `CCOc1ccc(OC(C)C(=O)Nc2ccc(OCC(=O)O)c(F)c2)cc1` (stereo unspecified): the Activity in data set [2] amounted to 3.56%.

For the molecule `Cc1cc(C)cc(OC(C)C(=O)Nc2ccc(OCC(=O)O)c(F)c2)c1` (stereo unspecified), the Activity in data set [2] worked out at 25.7%. In the case of `CC(Oc1ccccc1F)C(=O)Nc1ccc(OCC(=O)O)c(F)c1` (stereo unspecified), in data set [2], the Activity was 35.1%. Also, in data set [3], the EC50 was found to be 136 nM. Besides, the logD in data set [4] came out at 0.07. Turning to `CC(Oc1cccc(C(C)(C)C)c1)C(=O)Nc1ccc(OCC(=O)O)c(F)c1` (stereo unspecified), the Activity in data set [2] came out at 32.8%. Besides, in data set [3], the EC50 was found to be 140 nM. Also, the logD in data set [4] came out at 0.63. Take `CC(C)c1cccc(OCC(=O)Nc2ccc(OCC(=O)O)c(F)c2)c1`: in data set [2], the Activity is 43.3%. Moreover, the EC50 in data set [3] is 116 nM. This molecule also showed a logD in data set [4] of 0.15.
